Series [1] deals with Entamoeba histolytica. The experiment in a line: Antiprotozoal activity against Entamoeba histolytica after 24 hrs by trypan blue assay. Type of series: functional, organism-based. The gist of the method: (§1)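 Trophozoites kept in TYIS-33 medium, E. histolytica at 37 °C and E. invadens at 25 °C. About 5 × 10⁵ cells/mL exposed to compounds (10 mM stocks in DMSO) for 24 h, with DMSO as negative and metronidazole as positive control. Cells washed in PBS; live cells counted by hemocytometer with trypan blue. IC50 fitted from at least three experiments, each in triplicate.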

Series [2] concerns Entamoeba invadens. The experiment in a line: Antiprotozoal activity against Entamoeba invadens after 24 hrs by trypan blue assay. It counts as functional, organism-based. The gist of the method: as §1
For series [3], the system named is MCF7. In words: Cytotoxicity against human MCF7 after 36 hrs by MTT assay. It counts as cell-based. Particulars: mcf7, 48 h, in the assay text read “48 hrs” for “36 hrs”. An outline of the steps:
(§2)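 MCF7 or AH927 cells seeded at 2 × 10³ per well under 5% CO2, 37 °C. After 36 h, compound added at concentrations ranging from 0 to 100, with untreated wells as control. Viability read by MTT after 48 h of treatment.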
Background: Tetrazolium dyes change colour on reduction, which living cells bring about.

Series [4] in a line: Cytotoxicity against cat AH927 after 36 hrs by MTT assay. Particulars: Felis catus, 48 h, in the assay text read “48 hrs” for “36 hrs”. An outline of the steps:
as §2

For orientation: IC50 means the midpoint of a concentration-inhibition curve. Low readings indicate inhibition by little substance, high ones a need for much substance. For the compound `Cc1ncc([N+](=O)[O-])n1CCO` [METRONIDAZOLE], the IC50 came out at 2.5 µM in series [1] and 3 µM in series [2].
For `C=CS(=O)(=O)C1=C[C@H](OC)O[C@@H]1COC(c1ccccc1)(c1ccccc1)c1ccccc1`, in that order: 32.9 µM and 17 µM.
For `C=CS(=O)(=O)C1=C[C@@H](OC)O[C@@H]1COC(c1ccccc1)(c1ccccc1)c1ccccc1`, the results for the IC50 in series [1] and in series [2] were 37.9 µM and 25 µM, respectively.
In the case of `C=CS(=O)(=O)C1=C[C@H](OC)O[C@@H]1COCc1ccccc1`, the IC50 in series [1] was found to be 19.5 µM; in series [2], 9.3 µM. Moreover, the Activity entry in series [3] and in series [4] was “Non-toxic” in each case.
Regarding `C=CS(=O)(=O)C1=C[C@@H](OC)O[C@@H]1COCc1ccccc1`, the IC50 in series [1] was found to be 24.4 µM; in series [2], 30.1 µM.
